Measurements from paper PMC4096303 (Journal of the American Chemical Society, 2013).

Legend:
[1] = TEAC assay with cell lysates; assay type: biochemical; conditions: M17 human neuroblastoma cell lysates, relative to Trolox
Summary of the method: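 M17 cells grown in 1:1 MEM/F12K with 10% FBS and penicillin/streptomycin to 80–90% confluence. Washed and harvested in cold PBS, pelleted, then sonicated on ice in 5 mM potassium phosphate pH 7.4 (0.9% NaCl, 0.1% glucose) and cleared at 10 000g, 4 °C. Supernatant mixed with test compound (0.045–0.330 mM), metmyoglobin, ABTS and H2O2; 5 min at room temperature; A750 read. TEAC taken as slope ratio versus Trolox; triplicate.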

[2] = Parallel Artificial Membrane Permeability Assay adapted for BBB; assay type: in vitro ADME; conditions: PAMPA-BBB, 25 µM, pH 7.4, 4 h, ambient temperature
Summary of the method: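 Test compound diluted in Prisma HT buffer, pH 7.4, to 25 µM final (1% DMSO) in donor wells, 11–12 replicates per compound. Acceptor PVDF filter coated with BBB-1 lipid; brain sink buffer in acceptor wells. Sandwich held 4 h at ambient temperature, unstirred. Absorbance read on a plate reader; −logPe averaged by software.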

[3] = Solution speciation studies of Cu; assay type: binding; conditions: pH 7.4, based on concentration of unchelated Cu(II)
Summary of the method: (§1)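 Ligand and metal chloride mixed at M(II):L = 1:2: CuCl2 25 µM, or ZnCl2 50 or 250 µM depending on ligand. Titrated with small HCl aliquots, recording at least 30 UV–vis spectra over pH 2–9. Stability constants fitted from the spectra; speciation diagrams modelled to give metal-free Cu(II) or Zn(II) at pH 7.4.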

[4] = Solution speciation studies of Zn; assay type: binding; conditions: pH 7.4, based on concentration of unchelated Zn(II)
Summary of the method: as §1

[5] = tested on: preformed aggregates of Aβ and metal–Aβ; assay: Aβ disaggregation experiment; assay type: biochemical; conditions: aggregates preformed 24 h, compound 50 µM, gel/TEM
Summary of the method: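 Aβ40 or Aβ42 (25 µM) in Chelex-treated HEPES/NaCl buffer, pH 6.6 for Cu(II) or 7.4 for Zn(II), with or without CuCl2 or ZnCl2 (25 µM). Aggregated 24 h at 37 °C with agitation. Test compound then added (50 µM) and incubated 4, 8 and 24 h at 37 °C with agitation. Analysed by Tris–tricine gel/Western blot (6E10 antibody) and by uranyl acetate-stained TEM.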

Brain uptake study = assay type: in vivo, male CD1 mice; conditions: male, CD1, mouse, oral, 10 mg/kg
Summary of the method: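 Single 10 mg/kg oral gavage dose in sterile water to male CD1 mice, n = 3. Blood was drawn 5 min post-dose by retro-orbital or cardiac puncture into K2EDTA. Plasma was spun at 2000g for 5 min at 4 °C. Samples underwent protein precipitation and LC-MS/MS; LLOQ 1 ng/mL plasma, 4 ng/mL brain.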

Aβ42 = Aβ42 (Homo sapiens, UniProt P05067); assay: Ion mobility-mass spectrometry of early Aβ42 oligomerization; assay type: biochemical; conditions: IM–MS
Summary of the method: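 Lyophilized Aβ42 dissolved in 10 mM ammonium acetate, pH 7.4, to a final peptide concentration of 10 µM. Analysed by ion mobility on a traveling-wave Q-TOF mass spectrometer.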

[6] = Trolox equivalent antioxidant capacity; assay type: biochemical; conditions: ABTS cation radicals in EtOH, factor
[7] = In vitro metabolic stability, rat liver microsomes; assay type: in vitro ADME
Summary of the method: (§2)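 Liver microsomes incubated with test compound at 1 µM, 37 °C, with ketanserin as reference compound; half-life (t1/2) determined.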

[8] = UV-vis variable-pH titration; assay type: physicochemical; conditions: for pKa: Acidity constant (pKa), pH range 2–8
Summary of the method: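 Test compound (50 µM) in 100 mM NaCl, 10 mM NaOH (pH 12) titrated with small HCl aliquots, recording at least 30 UV–vis spectra over pH 2–8. Acidity constants fitted from the spectra; speciation diagram modelled to give the species distribution at pH 7.4.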

2-Deoxyribose assay = assay type: biochemical; conditions: ligand 125 µM, CuCl2 10 µM, absence and presence of Aβ (freshly prepared and aggregated)
[9] = In vitro metabolic stability, mouse liver microsomes; assay type: in vitro ADME
Summary of the method: as §2

[10] = Metal selectivity competition experiments by UV-vis; assay type: binding; conditions: stoichiometric ratios; 50 µM ligand, pH 7.4
Summary of the method: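 Ligand at 50 µM (1% DMSO) in Chelex-treated 20 mM HEPES, pH 7.4, 150 mM NaCl. It was first given 1 or 20 equiv of MgCl2, CaCl2, MnCl2, FeCl2, CoCl2, NiCl2 or CuCl2, then ZnCl2 (50 µM). Fe(II) samples were kept anaerobic by N2 purge. UV–vis spectra were recorded after 5 min at room temperature.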

[11] = In vitro metabolic stability, human liver microsomes; assay type: in vitro ADME
Summary of the method: as §2

Aβ40/Aβ42 = Aβ40/Aβ42 (Homo sapiens, UniProt P05067); assay: Aβ aggregation inhibition experiment; assay type: biochemical; conditions: Aβ 25 µM
Summary of the method: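 Aβ stock made in 1% NH4OH, diluted with ddH2O and quantified by A280. Test compound (50 µM, 1% DMSO) added with or without CuCl2/ZnCl2 (25 µM), 37 °C, constant agitation, 4, 8, 24 h. Read by 10–20% Tris–tricine gel, nitrocellulose transfer, anti-Aβ 6E10 Western blot, and TEM.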

N2aAPPswe or N2a cells = assay: Cell viability by MTT assay, Aβ- or metal-Aβ-induced toxicity; assay type: cell-based, murine; conditions: 10 µM, 24 h, both N2a and N2aAPPswe cells
Summary of the method: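 Cells kept at 37 °C under 5% CO2 and seeded at 15 000 cells/well. Given CuCl2 or ZnCl2 (10 µM) plus test compound (10 µM final, 1% DMSO) for 24 h. MTT was added for 4 h at 37 °C and formazan dissolved overnight in acidic DMF/SDS. Absorbance read at 600 nm; viability expressed relative to DMSO-only cells; n = 3.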

Aβ42, sequence (P05067 672-713): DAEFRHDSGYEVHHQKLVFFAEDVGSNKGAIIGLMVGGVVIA
Aβ40/Aβ42, sequence (P05067 672-711 limits assumed): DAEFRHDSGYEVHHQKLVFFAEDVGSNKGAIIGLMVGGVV

Cc1c(C)c2c(c(C)c1O)CCC(C)(C(=O)O)O2 (stereo not drawn) [Trolox, 6-hydroxy-2,5,7,8-tetramethylchroman-2-carboxylic acid]
Antioxidant capacity (TEAC value) in cell lysates [1]: 1.00 ± 0.08

Nc1cccc2ccc(CO)nc12 [Compound 1, (8-aminoquinolin-2-yl)methanol, reference compound]
Antioxidant capacity (TEAC value) in cell lysates [1]: 0.86 ± 0.10
−logPe [2]: 4.70 (±0.01)
Dissociation constant (Kd) with Cu(II) [3]: micromolar range
Dissociation constant (Kd) with Zn(II) [4]: micromolar range
Effect on preformed metal-free and metal-treated Aβ aggregates [5]: no discernible difference

CN(C)c1ccc(O)c(CNc2cccc3ccc(CO)nc23)c1 [ML, 4-(dimethylamino)-2-(((2-(hydroxymethyl)quinolin-8-yl)-amino)-methyl)phenol]
concentration at 5 min (Brain uptake study; brain): 14.3 ± 4 ng/g
concentration at 5 min (Brain uptake study; plasma): 5.91 ± 1.24 ng/mL
Inhibition of Aβ42 dodecamer formation (Aβ42; 1:5 mixture of Aβ42 and ML): completely
Inhibition of Aβ42 hexamer formation (Aβ42; 1:5 mixture of Aβ42 and ML): partially
Disaggregation of preformed Aβ42 dodecamers (Aβ42; Aβ42 on ice ca. 4 h, then ML added (1:5)): disaggregates preformed dodecamers
Antioxidant capacity (TEAC value) in cell lysates [1]: 1.41 ± 0.15
−logPe [2]: 4.49 (±0.01)
Free radical scavenging (TEAC) in solution relative to DAP, 1 and Trolox [6]: ca. 2.6
half-life at 1 µM [7]: < 30 min
pKa ([8]; first of three printed): 2.63
pKa ([8]; second of three printed): 3.97
pKa ([8]; third of three printed): 6.23
Neutral form at physiological pH ([8]; pH 7.4, solution speciation diagram based on the acidity constants): ca. 94%
Dissociation constant (Kd) with Cu(II) [3]: picomolar range
Copper-mediated generation of hydroxyl radicals (2-Deoxyribose assay): significantly reduced
half-life at 1 µM [9]: < 30 min
Selectivity toward Zn(II) over other divalent metal ions [10]: relatively selective for Zn(II) over Mg(II), Ca(II), or Mn(II)
half-life at 1 µM [11]: < 30 min
Effect on metal-induced Aβ aggregation (Aβ40/Aβ42; CuCl2 or ZnCl2 25 µM, compound 50 µM, 37 °C): noticeable effects on the modulation of metal-induced Aβ aggregation
Effect on metal-free Aβ40/Aβ42 aggregation (Aβ40/Aβ42; compound 50 µM, 4, 8, 24 h, 37 °C): could direct the production of Aβ species with a wide range of MW
Dissociation constant (Kd) with Zn(II) [4]: nanomolar range
Effect on preformed metal-free and metal-treated Aβ aggregates [5]: could transform preformed aggregates into relatively smaller, amorphous conformations
Cell survival, compound with and without metal ions (no Aβ) (N2aAPPswe or N2a cells): ca. 85%

CN(C)c1ccc(O)cc1 [DAP, 4-(dimethylamino)phenol, reference compound]
Effect on Zn(II)-triggered Aβ aggregation (Aβ40/Aβ42; ZnCl2 25 µM, compound 50 µM, pH 7.4): influenced Zn(II)-triggered Aβ aggregation, similar to ML
